KCC2 mod: modulators of human KCC2 chloride dependent transport | Q9H2X9 | B-score of Tl+ flux slope (higher = more flux/activation; lower = inhibition) at 10 µM | 2.2% of 190,000 active | KCC2 cells, thallium flux FluoZin-2 fluorescence | AID 1456;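 active = thallium flux slope and its plate-corrected score both differing from the plate sample mean at a set confidence after two filtering rounds, in either direction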;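 also: slope of fluorescence scaled to starting intensity during 10 to 20 s after thallium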
KCNK3 block: human KCNK3 channel inhibition, primary screen; B-score at 10 µM; CHO-KCNK3 thallium flux, FluxOR fluorescence; stronger effect = lower value; 0.84% of 340,000 active;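 active = B-score under library mean minus 4 SD, starting fluorescence ratio at most library mean plus 5 SD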;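 also: more negative B-score means stronger inhibition of thallium flux through KCNK3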
KCNQ1 inh: inhibitors of human KCNQ1 potassium channel | P51787 | CHO-K1 KCNQ1, FluxOR thallium flux fluorescence; stronger effect = higher value | B-score at 10 µM | 1.3% of 310,000 active;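 active = compounds whose thallium flux B-score, printed positive for inhibition, exceeds three library SD while starting fluorescence stays within three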;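 also: channel opened by potassium depolarization with thallium stimulus after 20 min compound exposure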
KCNK9 inh: blocks the human KCNK9 two-pore domain potassium channel | HEK293 KCNK9, FluxOR thallium flux fluorescence; stronger effect = lower value | B-score at 10 µM | 1.2% of 310,000 active | AID 488922;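 active = ratio B-score over 3 SD below the library mean, with starting fluorescence within 5 SD of its mean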;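 also: negative B-score means less thallium flux so channel inhibition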
Target sequence (Q9NPC2 whole entry, looked up, the tested form may be a part): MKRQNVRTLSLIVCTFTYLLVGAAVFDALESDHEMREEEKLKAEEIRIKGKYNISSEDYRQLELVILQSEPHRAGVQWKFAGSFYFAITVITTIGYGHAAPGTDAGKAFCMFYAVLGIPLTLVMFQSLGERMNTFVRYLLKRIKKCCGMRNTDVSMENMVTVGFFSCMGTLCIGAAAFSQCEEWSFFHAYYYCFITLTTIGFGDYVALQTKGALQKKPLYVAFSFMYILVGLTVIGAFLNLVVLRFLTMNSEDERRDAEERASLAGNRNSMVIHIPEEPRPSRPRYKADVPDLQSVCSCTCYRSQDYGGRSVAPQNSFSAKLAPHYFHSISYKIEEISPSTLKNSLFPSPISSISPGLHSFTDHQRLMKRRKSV
KCNQ1 pot: potentiates or activates the human KCNQ1 potassium channel | B-score at 10 µM | 0.35% of 310,000 active | CHO-K1 KCNQ1, thallium flux FluxOR fluorescence; stronger effect = higher value;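 active = fluorescence ratio B-score, a plate-corrected score, at least three library SD, with initial intensity B-score within 5 SD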
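Assay system: stable KCNQ1 CHO-K1 line; medium: assay buffer, equal DMSO in all wells; timing: 90 min dye loading and 20 min compound exposure, both at room temperature; technique: kinetic FluxOR thallium fluorescence, 10-s 1-Hz baseline, 110-s post-stimulus read; read-out basis: B score of baseline-normalized fluorescence ratio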
hERG protect: compounds protecting human hERG from proarrhythmic drug block. activation (rescue from dofetilide block), less the hit threshold, % at 10 µM. AID 1511. 0.51% of 310,000 active. CHO-hERG, FluxOR thallium flux, dofetilide IC70 present. Q12809;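 active = activation above the mean of controls blocked by dofetilide plus 5 SD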;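 also: thallium influx through hERG after potassium depolarization seen as dye fluorescence rise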
Active calls of the source: *; i = inactive; x = no result given. A selection: hits, their analogues and other compounds. The true share with any hit is near 4.1%.

SMILES	KCC2 mod	KCNK3 block	KCNQ1 inh	KCNK9 inh	KCNQ1 pot	hERG protect
CN1/C(=C\C=C\C2=[N+](C)c3ccc4ccccc4c3C2(C)C)C(C)(C)c2ccccc21	-6*	x	x	x	x	x
CCCCCCC(C)(C)c1ccc([C@@H]2C[C@H](O)CC[C@H]2CCCO)c(O)c1	x	-11*	x	x	x	x
CCCC/C(=N\O)c1c[nH]c2ccccc12	-1.2	i	i	-7.5*	i	1
CCCCCCCn1c(=O)c(C(=O)Nc2cnccn2)c(O)c2ccccc21	0.1	i	i	i	i	-15
C/C(=N\NC(=O)c1ccccc1Cl)c1c(O)n(C2CCCCC2)c(=O)[nH]c1=O	x	i	i	i	i	-15
Cc1cccc(OP(=O)(Nc2ccc(F)cc2)Oc2cccc(C)c2)c1	0.62	i	8*	i	i	-30
COC(=O)C1=C(c2cc3ccccc3s2)C[C@@H]2CC[C@H]1N2C(=O)NC1CCCCC1	x	i	i	i	i	-11
COCCCn1c(N)c(C(=O)OCCOC)c2nc3ccccc3nc21	-1.1	i	i	i	i	-4
c1ccc(CCNCc2cccs2)cc1	x	i	i	i	i	-10
CC1N=C(c2ccccc2)c2cc(Br)ccc2NC1=O (stereo unspecified)	x	i	i	i	i	3
COc1cccc(OP(=O)(Nc2ccccc2)Oc2cccc(OC)c2)c1	x	-9.1*	i	i	i	-5
O=C(Cn1cc(C(=O)c2ccccc2)c2ccccc21)NCc1ccco1	-1.8	i	i	-9*	i	-8
COc1ccc(N2C(=O)NC(=O)C(CCc3ccncc3)(CCc3ccncc3)C2=O)cc1	0.017	i	i	i	i	4.6*
Cn1cc(/C=C2\C(=O)NC(=O)N(c3ccccc3)C2=O)c2ccccc21	x	i	i	-8*	i	-8
COC(=O)C1CN(C#N)N(c2ccc(Cl)cc2)C12c1ccccc1-c1ccccc12 (stereo unspecified)	-0.054	i	i	-8.9*	i	-5
CCC(CC)C1C(C#N)=C(N)Oc2c1c(=O)oc1ccccc21 (stereo unspecified)	0.014	i	i	i	i	-5
C=CC[N+]1(C)C2CCC1CC(O)C2 (stereo unspecified)	-0.48	i	i	i	i	6.2*
COc1ccc(-n2nc(C(=O)NCC(=O)N3CCC4(CC3)OCCO4)c3ccccc3c2=O)cc1OC	x	i	i	i	i	-5
CC1CCN(C(CC(=O)c2ccccc2)C(=O)c2ccccc2)CC1 (stereo unspecified)	x	-9.1*	x	x	x	x
O=C(O)CCC(=O)NCCC1=c2ccccc2=N/C1=C\c1c(O)n(Cc2ccc(F)cc2)c(=S)[nH]c1=O	-1.9	i	i	i	i	6.2*
CC1(C)CSC(=NCc2ccccc2)N1	-0.31	i	i	i	7*	-6
COC(=O)c1cccc(NC(=O)N2C[C@H]3C[C@@H](C2)c2cccc(=O)n2C3)c1	x	i	i	i	i	-7
COc1ccc(O)c(CN2CCCC(C(=O)c3ccccc3SC)C2)c1 (stereo unspecified)	0.023	i	i	i	i	-21
CCC(CO)(C(=O)OC1CC2CCC(C1)N2C)c1ccccc1 (stereo unspecified)	x	i	i	i	i	-5
O=P(Nc1ccccc1)(Oc1ccccc1)Oc1ccccc1	-0.37	i	i	i	i	-11
SMILES	KCC2 mod	KCNK3 block	KCNQ1 inh	KCNK9 inh	KCNQ1 pot	hERG protect
Cc1ccsc1/C=C1\C(=O)NC(=S)N(C)C1=O	x	i	8*	i	i	-3
CN1C(=O)/C(=C/c2ccc(Cl)s2)C(=O)NC1=S	x	i	i	i	i	5.2*
O=C1CC(=O)N(c2ccccc2)C(=O)N1	x	i	x	x	x	x
COc1ccc(NC(c2ccccc2)P(=O)(Oc2ccccc2)Oc2ccccc2)cc1 (stereo unspecified)	1.6	i	i	-6.6*	i	-4
COc1ccc(NP(=O)(Oc2cccc(C)c2)Oc2cccc(C)c2)cc1OC	-1.3	i	i	i	i	-12
COc1ccc(OC)c(N2C(=O)/C(=C/c3ccco3)C(=O)NC2=S)c1	x	x	i	i	i	8.4*
Clc1ccc(CSC(Cn2ccnc2)c2ccc(Cl)cc2Cl)cc1 (stereo unspecified)	0.12	i	6*	i	i	-16
C1CCC2S[C@H]3CCCCC3NC2C1 (stereo partly specified)	0.13	i	i	i	i	5.3*
COc1ccc(NP(=O)(Oc2ccc(Cl)cc2)Oc2ccc(Cl)cc2)cc1OC	0.14	i	i	-7.1*	i	-11
Oc1ccccc1-[n+]1c(-c2ccccc2)cc(-c2ccccc2)cc1-c1ccccc1	x	i	14*	i	i	-43
COC(=O)C1=C(c2ccc(OC(F)(F)F)cc2)C[C@@H]2CC[C@H]1N2C(=O)NCCOc1ccccc1Cl	x	i	x	x	x	x
CCC1(CCC(C)C)C(=O)NC(=S)NC1=O	x	i	x	x	x	x
O=C1NC(=S)NC(=O)C1Cc1ccccc1O	x	i	x	x	x	x
CC1(C)C(C(=O)N2CCN(c3ccc(Cl)cc3)CC2)C1(C)C	x	i	i	i	i	-7
N#CC1=C(N)Oc2c(c(=O)oc3ccccc23)C1c1cccnc1 (stereo unspecified)	-2.6	i	i	i	i	18*
COc1ccc(C(=O)C2CCCN(C3CSCCSC3)C2)c(OC)c1 (stereo unspecified)	x	i	i	i	i	-8
O=C(c1cccs1)c1cn(Cc2ccccc2Cl)c2ccccc12	0.031	i	i	i	i	-16
COc1ccccc1CN1CCCC(C(=O)c2ccccc2OC)C1 (stereo unspecified)	x	i	i	i	i	-5
N#CCCn1cc(C(=O)Nc2ccccc2Cl)c(-c2ccc(F)cc2)n1	x	i	i	i	i	8.2*
CCS(=O)(=O)Nc1cccc(C(=C2CCCCC2)c2cnc[nH]2)c1	x	i	x	x	x	x
Oc1ccc(CC2(N3CCCC3)CCCCC2)cc1	x	i	i	i	i	7.7*
COC(=O)C1=C(c2ccc(F)cc2OCc2ccccc2)C[C@@H]2CC[C@H]1N2C(=O)N1CCOCC1	x	i	x	x	x	x
CCCCCSc1cc(OC)c(CCN)cc1OC	2.3	i	6*	i	i	-12
CN(C)Cc1c[nH]c2cc([N+](=O)[O-])ccc12	x	i	x	x	x	x
